Data set [1] has as its system HCT-116. The data set is described as follows: Antitumor activity against human HCT116 cells xenografted in BALB/c athymic nude mouse assessed as tumor growth inhibition at 60 mg/kg, po administered twice daily for 4 weeks and measured every 3 days. In kind it is functional. Conditions: HCT-116, po, 672 h, read-out: TGI. The method in brief:
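Male BALB/c athymic nude mice, 5 weeks old, 16−18 g, given 0.2 mL of 5 × 10⁷ cells/mL HCT-116 in right armpit. At about 100 mm³, randomized to groups of five; intragastric dosing twice daily for 4 weeks. Tumor volume and body weight every 3 days; tumors weighed after sacrifice; organs HE-stained.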
(In xenograft studies the graft and the host belong to different species.)

Data set [2] deals with HCT-116. The experiment in a line: Induction of apoptosis in human HCT116 cells assessed as reduction in Bcl2 protein expression at 20 uM incubated for 24 hrs by Western blot analysis. The data set is classed as functional, cell-based. The method in brief:
(§1)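 HCT-116 cells at 2 × 10⁵ cells/mL in DMEM/10% FBS, grown 12 h at 37 °C, then treated 24 h (vehicle DMSO). Lysates quantified by BCA, run on 10% SDS-PAGE, PVDF transfer, blocked in 5% milk/TBST, primary antibodies 4 °C overnight, HRP secondary 2 h, chemiluminescent detection; normalized to β-actin, n = 3.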
In general terms: A western blot detects proteins with antibodies after separation by electrophoresis.

The subject of data set [3] is HCT-116. The experiment in a line: Inhibition of cell stemness in human HCT116 cells assessed as reduction in number of tumor spheres at 5 uM after 10 days by microscopic analysis. In kind it is functional, cell-based. The settings on record: time 10.0 day. An outline of the steps: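 Sorted ALDH⁺ HCT-116 cells, 800/well, in serum-free DMEM with B27 (1:50), EGF 20 ng/mL, β-FGF 10 ng/mL; co-incubated with compound (5 μM) or DMSO vehicle for 10 days; sphere number, diameter and morphology scored from microscopy images; mean ± SD, n = 3.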

The subject of data set [4] is HCT-116. The experiment in a line: Effect on Wnt/beta-Catenin signaling in human HCT116 cells assessed as upregulation of DKK1 protein level after 24 hrs by Western blotting analysis. Conditions: dose 5-20 µM. In kind it is functional, cell-based. An outline of the steps:
as §1

A short description of data set [5]: Toxicity in BALB/c mouse xenografted with human HCT116 cells assessed as effect on heart tissue at 60 to 90 mg/kg, po administered twice daily for 4 weeks and measured every 3 days by HE staining based assay. The data set is classed as organism-based, HCT-116. The settings on record: in vivo, 672 h, dose 60-90 mg/kg. An outline of the steps: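 Male 5-week BALB/c nude mice (16−18 g), 0.2 mL of 5 × 10⁷ cells/mL HCT-116 injected into right armpit; at ~100 mm³ randomized, 5/group; intragastric 60 or 90 mg/kg twice daily for 4 weeks; tumor volume and body weight every 3 days; after sacrifice heart, liver, spleen, lung, kidney HE-stained.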

Data set [6] in a line: Clearance in Sprague-Dawley rat at 25 mg/kg, po measured up to 48 hrs by LC-MS/MS analysis. The settings on record: in vivo. In kind it is ADME, organism-based. The method in brief: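 Overnight-fasted male SD rats (about 250−270 g), three per group, single oral 25 mg/kg; test compound suspended in 5% CMC-Na, control as sodium salt in phosphate buffer. Blood sampled 0.25–48 h, plasma by centrifugation, stored −40 °C, quantified by LC−MS/MS against plasma standard curve (3–3000 ng/mL) with internal standard; model-fitted PK parameters.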

The target of data set [7] is T1, Ephrin type-A receptor 1 (Homo sapiens) (UniProt P21709).
T1 sequence (whole entry): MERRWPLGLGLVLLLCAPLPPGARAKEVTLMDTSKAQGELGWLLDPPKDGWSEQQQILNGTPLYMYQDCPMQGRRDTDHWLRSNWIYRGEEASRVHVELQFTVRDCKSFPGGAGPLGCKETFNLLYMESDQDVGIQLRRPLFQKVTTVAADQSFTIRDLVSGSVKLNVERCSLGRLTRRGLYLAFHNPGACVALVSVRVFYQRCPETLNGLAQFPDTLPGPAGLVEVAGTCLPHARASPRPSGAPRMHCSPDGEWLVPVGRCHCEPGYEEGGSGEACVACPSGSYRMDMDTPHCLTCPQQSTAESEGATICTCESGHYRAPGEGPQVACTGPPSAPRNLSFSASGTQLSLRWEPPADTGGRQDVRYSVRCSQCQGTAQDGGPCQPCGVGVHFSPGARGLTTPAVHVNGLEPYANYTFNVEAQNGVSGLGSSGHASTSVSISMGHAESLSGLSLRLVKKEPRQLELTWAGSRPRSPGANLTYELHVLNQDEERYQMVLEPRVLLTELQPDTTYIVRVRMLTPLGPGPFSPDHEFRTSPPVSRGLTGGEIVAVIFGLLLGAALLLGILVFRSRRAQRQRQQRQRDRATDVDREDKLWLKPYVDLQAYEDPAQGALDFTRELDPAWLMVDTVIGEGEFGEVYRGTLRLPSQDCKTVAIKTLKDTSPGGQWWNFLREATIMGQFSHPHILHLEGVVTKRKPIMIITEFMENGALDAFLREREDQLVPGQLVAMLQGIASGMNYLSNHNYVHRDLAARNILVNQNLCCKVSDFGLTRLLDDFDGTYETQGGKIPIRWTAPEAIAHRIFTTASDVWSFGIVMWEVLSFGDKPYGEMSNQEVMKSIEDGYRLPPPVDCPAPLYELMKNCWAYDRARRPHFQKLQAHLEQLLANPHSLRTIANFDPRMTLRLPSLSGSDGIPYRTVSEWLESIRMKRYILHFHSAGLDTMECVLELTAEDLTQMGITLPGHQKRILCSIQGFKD
The data set is described as follows: Inhibition of EPHA1 (unknown origin) assessed as residual activity at 1 uM relative to control. An outline of the steps:
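Single-concentration screen at 1 μmol/L against a panel of 208 kinases, run as a commercial service; activity expressed relative to control.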

Data set [8] has as its system HCT-116. The data set is described as follows: Induction of apoptosis in human HCT116 cells assessed as necrotic cells at 20 uM after 24 hrs by annexin V-FITC/propidium iodide staining based flow cytometry (reference value: 5.6%). In kind it is functional. In general terms: A flow cytometer gives signals particle by particle.

Active and inactive are the calls of the source. The rule behind the calls is not given here.

For `O=C(NCCO)c1ccc2c(c1)nc(Nc1cccc(Cl)c1)c1ccncc12`, the inhibition in vivo at 60 mg/kg in data set [1] was found to be 59%. In data set [2], the outcome was Active. Moreover, the inhibition entry in data set [3] was “Active”. In addition, the Activity entry is “Dose-Dependent Effect” in data set [4], “Non-Toxic” in data set [5], 45.2% in data set [7] and 8.7% in data set [8]. In addition, in data set [6], the CL/F – broadly, clearance divided by bioavailability, as obtained after extravascular dosing – is 10 mL/min/kg.

The values above are taken from ChEMBL document CHEMBL4808178 (J Med Chem, 2021).
